Compound activity: PubChem, The Scripps Research Institute Molecular Screening Center
A selection: hits, their analogues and other compounds. The true share with any hit is near 4.6%.
OX1R antag-1: antagonists of human orexin 1 receptor (OX1R). Orexin/Hypocretin receptor type 1 (Homo sapiens), O43613. OX1R-expressing cells, FRET antagonist read-out. hit rate 1.8% among 330,000. inhibition, % at 6.6 µM; in the data active = inhibition mostly above about 38%, no sharp cut-off; inactive = mostly below about 40%;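 also: 0% = agonist challenge alone and 100% = reference antagonist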
Target sequence (O43613 whole entry, looked up): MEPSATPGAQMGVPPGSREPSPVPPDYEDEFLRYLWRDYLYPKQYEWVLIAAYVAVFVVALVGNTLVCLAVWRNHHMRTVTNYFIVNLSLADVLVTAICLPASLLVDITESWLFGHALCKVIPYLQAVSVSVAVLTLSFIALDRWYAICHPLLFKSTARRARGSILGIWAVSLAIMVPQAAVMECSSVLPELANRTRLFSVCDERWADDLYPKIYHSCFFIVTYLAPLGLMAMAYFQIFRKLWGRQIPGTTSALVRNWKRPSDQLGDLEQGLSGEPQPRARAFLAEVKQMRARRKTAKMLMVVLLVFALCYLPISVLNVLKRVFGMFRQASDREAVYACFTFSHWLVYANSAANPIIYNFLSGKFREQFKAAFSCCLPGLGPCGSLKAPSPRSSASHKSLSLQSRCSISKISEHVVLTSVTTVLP
TAAR1 ag: human TAAR1 agonists, primary screen, Fluo-8 calcium fluorescence, CHO RD-HGA16 cells. vehicle wells 0%, saturating PEA agonist 100%. hit rate 0.99% among 360,000. Trace amine-associated receptor 1 (Homo sapiens), Q96RJ0. AID 624467, 2012. activation, % at 3 µM;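 active = activation above the mean activation of all test compounds in the run plus 3 SD, cut at about 38% in these data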
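Test system: RD-HGA16 (CHO) cells co-expressing Gα16 and hTAAR1 / Benchmarks: DMSO vehicle as 0%, PEA at EC100 as 100% / Repeats: no replicates (n 1) / Measure: % activation from peak over basal fluorescence ratio, DMSO-to-PEA scaled / Timing: 17-24 h plating, Fluo-8 75 min 37 °C, 30 min RT / Technique: kinetic Fluo-8 calcium fluorescence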
GPR7 antagonist: GPR7 receptor antagonists, primary screen, cell-based, fluorescence, single concentration; Neuropeptides B/W receptor type 1 (Homo sapiens), P48145; GPR7-expressing cells, fluorescence antagonist assay; inhibition, % at 4.4 µM; hit rate 1.1% among 290,000; in the data active = inhibition above about 16%, passing the limit was not always enough;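 also: cells stimulated with the agonist NPW; 0% = agonist with vehicle and 100% = vehicle without agonist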
CHO parental Ca: ATP-evoked calcium signal inhibitors, parental CHO, primary screen, counter-screen for OX1R antagonist project, cell-based, fluorescence, Fluo-8 calcium dye. parental CHO-K1, ATP-induced calcium, Fluo-8 fluorescence. inhibition, % at 5.6 µM. hit rate 0.63% among 330,000. AID 463079, 2010;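 active = inhibition above that plate's mean sample inhibition plus 3 SD, cut at about 26% in these data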;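 also: 0% = ATP-challenged DMSO wells and 100% = DMSO wells without ATP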
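test system = CHO parental line | reagent = ATP stimulus | measured by = intracellular calcium via Fluo-8 no-wash fluorescent dye | control set = ATP and no-ATP DMSO wells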
TAAR1 antagonist: human TAAR1 antagonists, primary screen, Fluo-8 calcium fluorescence, CHO RD-HGA16 cells. inhibition, % at 3 µM. hit rate 1.5% among 360,000. antagonist;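 active = inhibition above a per-plate cutoff, the mean inhibition of test compounds on that plate plus 3 SD, cut at about 49% in these data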;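 also: 0% = DMSO plus EC80 beta-PEA response and 100% = DMSO alone without agonist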
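Test system: CHO RD-HGA16 cells bearing hTAAR1 | Reagent: β-PEA, EC80 | Compound dosing: 3 µM, single point | Schedule: Dye loading 75 min at 37 °C, then 30 min room temperature | Signal: Calcium fluorescence with Fluo-8 | Evaluation: Percent inhibition of PEA-evoked calcium signal, max/basal emission ratio | Control set: DMSO-only wells and EC80 β-PEA-stimulated wells | Repeats: Singlicate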
OX1R antag-2: OX1R (HCRTR1) antagonists, primary screen, fluorescence, CHO/OX1R cells, Fluo-8 calcium, orexin A. Fluo-8 calcium fluorescence. hit rate 0.43% among 330,000. Orexin/Hypocretin receptor type 1 (Homo sapiens), O43613. inhibition, % at 5 µM;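 active = inhibition above its plate's threshold, mean inhibition of all tested compounds on the plate plus 3 SD, cut at about 37% in these data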;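 also: 0% = orexin A challenge wells and 100% = SB-334867-A antagonist wells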
An asterisk follows results filed as active; . = no result shown.

SMILES	OX1R antag-1	TAAR1 ag	GPR7 antagonist	CHO parental Ca	TAAR1 antagonist	OX1R antag-2
NCCc1ccc(OCc2ccccc2)c(OCc2ccccc2)c1	-7	55*	.	22	46	11
CN(c1ccc(O)cc1)c1ccc([N+](=O)[O-])c2nonc12	.	0	.	.	0	.
CN1CCN(S(=O)(=O)c2cnc(Cl)c(Br)c2)CC1	6	1	-2	-20	-17	-20
COc1ccc(C(c2nnnn2-c2c(C)cccc2C)N2CCC(n3c(=O)[nH]c4ccccc43)CC2)cc1 (stereo not drawn)	.	3	.	.	-31	.
CSCCC(c1nnnn1-c1ccc2c(c1)OCCO2)N1CCC(n2c(=O)[nH]c3ccccc32)CC1 (stereo not drawn)	.	13	.	.	62*	.
O=c1[nH]c2ccccc2n1C1CCN(C(c2cccc3ccccc23)c2nnnn2Cc2ccccc2)CC1 (stereo not drawn)	.	8	.	.	50*	.
c1ccc(C2CC2)c(OCC2=NCCN2)c1	9	24	.	-1	-15	-10
COc1cc2c(cc1OC)-c1c(OC)c(OC)c(OC)c3ccnc(c13)C2=O	68*	.	3	-24	.	-6
CCOc1cc2[nH]c(=S)n(CCCC(=O)N3CCC4(CC3)OCCO4)c(=O)c2cc1OCC	17	10	-12	-24	-7	-28
O=c1c2cc(Br)ccc2[nH]c(=S)n1-c1ccccc1	35	0	29*	-4	30	15
O=C(CN1CCOCC1)NCC(=O)Nc1ccc(Br)cc1C(=O)c1ccccc1	4	2	-1	-12	21	-8
ClCCN1CCN(c2ccnc3cc(Cl)ccc23)CC1	-1	12	-12	-5	-18	-19
C#C[C@]1(O)CCC2C3C(=O)C=C4C(Cl)=CCC[C@]4(C)C3CC[C@@]21C (stereo partly drawn)	.	5	.	.	12	.
O=c1[nH]c2ccccc2n1C1CCN(C(c2nnnn2-c2ccc3c(c2)OCCO3)C2CC2)CC1 (stereo not drawn)	.	15	.	.	62*	.
CC(C)Sc1nnc([C@@H](N)Cc2c[nH]c3ccccc23)o1	40*	1	-1	-9	13	6
O=c1[nH]c(=O)n(-c2ccc(F)cc2)c(O)c1C=Nc1ccccc1N1CCCC1	13	6	-3	19	6	-20
CN1CCc2cccc(Cl)c2CC1	11	102*	.	-4	86*	-2
Cc1c(C)c2ccc(OCC(=O)N3CCC(C(=O)O)(c4ccccc4)CC3)c(C)c2oc1=O	11	2	-8	-13	4	-12
O=c1[nH]c2ccccc2n1C1CCN(C(c2ccccc2)c2nnnn2-c2ccc3c(c2)OCCO3)CC1 (stereo not drawn)	.	22	.	.	62*	.
COc1ccccc1N1CCN(CCc2c[nH]c3cc4c(cc23)OCO4)CC1	.	7	.	.	-9	.
COC(=O)C1=C(c2ccc(F)cc2OCc2ccccc2)C[C@@H]2CC[C@H]1N2C(=O)NCc1ccc(C(F)(F)F)cc1	16	23	.	-19	53*	15
C=C1C(O)[C@@H]2O[C@]3(CC[C@H](/C=C/C(C)[C@@H]4CC(C)=CC5(O[C@H](C[C@@](C)(O)C(=O)O)CCC5O)O4)O3)CC[C@H]2O[C@@H]1C(O)CC(C)[C@H]1OC2(CCCCO2)CCC1C (stereo partly drawn)	50*	.	.	-10	.	34
Cc1ccccc1-n1c(O)c(/C=C2/C(c3ccccc3)=Nc3ccccc32)c(=O)[nH]c1=O	25	2	29*	-10	21	-3
COc1cccc(C(=O)NCCN2CCC3(CC2)C(=O)NCN3c2ccccc2)c1	.	10	.	.	5	.
COc1ccc(-n2nnnc2C(c2cccc(OC)c2OC)N2CCC(n3c(=O)[nH]c4ccccc43)CC2)cc1 (stereo not drawn)	.	13	.	.	56*	.
SMILES	OX1R antag-1	TAAR1 ag	GPR7 antagonist	CHO parental Ca	TAAR1 antagonist	OX1R antag-2
Nc1ncc([N+](=O)[O-])s1	36*	2	.	-7	-18	0
Cc1cccc(-n2c(-c3ccco3)nc3ccccc3c2=O)n1	23	1	-2	-13	-12	-23
C/C=C(\C)C(=O)OC1C(C)=C2C(C1OC(=O)CCCCC)C(C)(OC(C)=O)CC(OC(=O)CCC)C1(O)C2OC(=O)C1(C)O (stereo not drawn)	2	.	.	101*	.	101*
CCCCn1c(O)c(C(CC)=NCc2ccc(F)cc2)c(=O)[nH]c1=O	4	15	-16	-15	21	-16
CC(C)(C)c1cc(C=C(C#N)C#N)cc(C(C)(C)C)c1O	44*	1	.	-5	37	-12
COC1=CC(=O)[C@]2(C=C1OC)OC[C@@H]1Oc3c(ccc4c3C=CC(C)(C)O4)C(=O)[C@@H]12	33	10	.	62*	22	60*
CN(C)C(=O)Oc1ccc2nnc3ccnn3c2c1	36*	-2	-15	-4	11	-6
O=[N+]([O-])NC1=NCCN1Cc1ccc(Cl)nc1	28	0	9	-2	6	-10
COc1cccc(C(c2nnnn2-c2ccc3c(c2)OCCO3)N2CCC(n3c(=O)[nH]c4ccccc43)CC2)c1OC (stereo not drawn)	.	51*	.	.	79*	.
COc1ccc(-c2cc(=NCC(=O)O)c3ccccc3o2)cc1	64*	.	5	-26	.	-19
CN[C@H]1C[C@H]2O[C@@](C)([C@H]1OC)n1c3ccccc3c3c4c(c5c6ccccc6n2c5c31)C(=O)NC4	-18	.	30*	-14	.	-28
O=c1[nH]c2ccccc2n1C1CCN(C(c2ccccc2OC(F)(F)F)c2nnnn2-c2ccc3c(c2)OCCO3)CC1 (stereo not drawn)	.	12	.	.	52*	.
Cc1cccc(CCNCc2cc3cccc(C)c3[nH]c2=O)c1	.	20	-6	.	8	.
Cc1ccc(NC2=NCCCS2)cc1Cl	5	-1	-7	-8	3	-23
CCc1nc2ccccc2c(=O)n1-c1ccccc1OC	.	-1	11	.	-8	.
CCOc1ccccc1CNCCc1ccc2c(c1)OCO2	14	0	6	-16	-10	-30
COc1ccc(-n2nnnc2C(c2ccccc2)N2CCC(n3c(=O)[nH]c4ccccc43)CC2)cc1 (stereo not drawn)	.	14	.	.	67*	.
O=c1[nH]c2ccccc2n1C1CCN(C(CCc2ccccc2)c2nnnn2C2CCCC2)CC1 (stereo not drawn)	.	16	.	.	56*	.
CCC(c1nnnn1-c1ccc2c(c1)OCCO2)N1CCC(n2c(=O)[nH]c3ccccc32)CC1 (stereo not drawn)	.	18	.	.	66*	.
O=C1NC(=O)C2(CCCC2)C(=O)N1	.	1	.	.	0	.
